Results on 1 compound are retold here after ChEMBL document CHEMBL4811241, “Revisiting Pyrazolo[3,4-d]pyrimidine Nucleosides as Anti-Trypanosoma cruzi and Antileishmanial Agents” (J Med Chem, 2021).

Data set [1] deals with Trypanosoma cruzi. As to the kind of experiment: Antitrypanosomal activity against nifurtimox-sensitive Trypanosoma cruzi Tulahuen CL2 infected in human MRC-5 SV2 cells assessed as inhibition of parasite growth measured after 7 days by spectrophotometric analysis. As to conditions: Tulahuen CL2, MRC-5 SV2, 168 h. It is filed as functional, organism-based.
Data set [2] is described as follows: Selectivity index, ratio of CC50 for human MRC-5 SV2 cells to IC50 for antitrypanosomal activity against nifurtimox-sensitive Trypanosoma cruzi Tulahuen CL2 infected in human MRC-5 SV2 cells. It is filed as toxicity, cell-based. The following applies: read-out: Ratio CC50/IC50. Summed up: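 Ratio of MRC-5SV2 CC50 (3-day resazurin assay) to IC50 against T. cruzi amastigotes in MRC-5SV2 cells (7-day CPRG assay).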

Data set [3] relates to CYP450. Description: Metabolic stability of the compound in mouse liver microsomes S9 fraction assessed as CYP450-mediated metabolism by measuring parent compound remaining at 5 uM measured after 30 mins in presence of NADPH by UPLC-MS analysis. It is filed as ADME, subcellular. As to conditions: read-out: Stabilty. A digest of the protocol: (§1)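 Compound at 5 μM with 0.5 mg/mL male mouse or pooled human liver microsomes in potassium phosphate buffer; reaction started with 1 mM NADPH. Samples taken at 0, 15, 30 and 60 min and quenched in cold acetonitrile with internal standard. Parent remaining quantified by UPLC-MS/MS in MRM mode and given as % of the 0 min value.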
A general note: Microsomes from liver hold many membrane-bound enzymes, among them those of drug oxidation.

In data set [4] the test system is CYP450. As to the kind of experiment: Metabolic stability of the compound in mouse liver microsomes S9 fraction assessed as CYP450-mediated metabolism by measuring parent compound remaining at 5 uM measured after 60 mins in presence of NADPH by UPLC-MS analysis. It is filed as ADME, subcellular. As to conditions: read-out: Stabilty. A digest of the protocol:
as §1

For data set [5], the target named is CYP450 (Homo sapiens, UniProt P04798+P05177+P05181+P08684+P10632+P10635+P11509+P11712+P13584+P20813+P20815+P20853+P24462+P24903+P33260+P33261+P51589+P78329+P98187+Q02928+Q08477+Q16678+Q16696+Q5TCH4+Q6VVX0+Q7Z449+Q8TAV3+Q96SQ9+Q9HB55). As to the kind of experiment: Metabolic stability of the compound in human liver microsomes S9 fraction assessed as CYP450-mediated metabolism by measuring parent compound remaining at 5 uM measured after 60 mins in presence of NADPH by UPLC-MS analysis. It is filed as ADME, subcellular. The following applies: read-out: Stabilty. Summed up:
as §1

Data set [6] concerns UGT. As to the kind of experiment: Metabolic stability of the compound in mouse liver microsomes S9 fraction assessed as UGT-mediated metabolism by measuring parent compound remaining at 5 uM measured after 15 mins in presence of UDPGA by UPLC-MS analysis. Type of data set: ADME, subcellular. As to conditions: read-out: Stabilty. Summed up: (§2)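 Compound at 5 μM with 0.5 mg/mL male mouse or pooled human liver microsomes; reaction started with 2 mM UDPGA. Sampled at 0, 15, 30 and 60 min and quenched in cold acetonitrile with internal standard. Parent remaining measured by UPLC-MS/MS (MRM) as % of the 0 min value.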

The test system of data set [7] is UGT. Description: Metabolic stability of the compound in mouse liver microsomes S9 fraction assessed as UGT-mediated metabolism by measuring parent compound remaining at 5 uM measured after 30 mins in presence of UDPGA by UPLC-MS analysis. Type of data set: ADME, subcellular. As to conditions: read-out: Stabilty. A digest of the protocol:
as §2

Data set [8] relates to UGT. As to the kind of experiment: Metabolic stability of the compound in mouse liver microsomes S9 fraction assessed as UGT-mediated metabolism by measuring parent compound remaining at 5 uM measured after 60 mins in presence of UDPGA by UPLC-MS analysis. It is filed as ADME, subcellular. The following applies: read-out: Stabilty. A digest of the protocol: as §2
Data set [9] deals with T1, UGT (Homo sapiens, UniProt O60656+O75310+O75795+P06133+P0DTE4+P0DTE5+P16662+P19224+P22309+P22310+P35503+P35504+P36537+P54855+Q6UWM9+Q9BY64+Q9HAW7+Q9HAW8+Q9HAW9). Description: Metabolic stability of the compound in human liver microsomes S9 fraction assessed as UGT-mediated metabolism by measuring parent compound remaining at 5 uM measured after 15 mins in presence of UDPGA by UPLC-MS analysis. The following applies: read-out: Stabilty. It is filed as ADME, subcellular. Summed up:
as §2

Data set [10] has as its target T1, UGT. Description: Metabolic stability of the compound in human liver microsomes S9 fraction assessed as UGT-mediated metabolism by measuring parent compound remaining at 5 uM measured after 60 mins in presence of UDPGA by UPLC-MS analysis. Type of data set: ADME, subcellular. The following applies: read-out: Stabilty. Summed up:
as §2

Data set [11] deals with Trypanosoma cruzi. As to the kind of experiment: Antitrypanosomal activity against Trypanosoma cruzi strain Y bloodstream trypomastigotes infected in Swiss Webster mouse assessed as reduction in parasitemia at 25 mg/kg, po bid for 5 days treatment started at 6 days post-infection and measured at 8 days post-infection by light microscopic analysis. Type of data set: functional. As to conditions: 48 h, time 2 day. A digest of the protocol:
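Male Swiss Webster mice, 18–20 g, six per group; only mice with detectable parasitemia treated. Oral gavage for 5 consecutive days (6–10 dpi); test compound given b.i.d. in 10% Tween 80, benznidazole once daily, formulations freshly prepared. Parasitemia counted by light microscopy in 5 μL blood; mortality checked daily to 34 dpi.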

The test system of data set [12] is Trypanosoma cruzi. As to the kind of experiment: Antitrypanosomal activity against intracellular amastigote form of Trypanosoma cruzi Y infected in Swiss Webster mouse cardiomyocytes assessed as inhibition of parasite growth incubated for 48 hrs by Giemsa staining based microscopic analysis. It is filed as functional, organism-based. The following applies: Cardiac muscle cell. Summed up:
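Primary 2D mouse embryo cardiac cell cultures, infected for 24 h, then washed and exposed for 48 h at 37 °C to a serial dilution. Cells fixed and stained with Giemsa; infected cells and parasites per infected cell scored in 200 host cells. Activity expressed from the inhibition index; two independent experiments run in duplicate.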

The nature of data set [13]: Cytotoxicity against Swiss Webster mouse 2D cardiomyocytes assessed as reduction in cell viability measured after 48 hrs by PrestoBlue assay. The arrangement: species or system Cardiac Muscle Cell. The following applies: read-out: LC50. A digest of the protocol:
(§3)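 Mouse embryo heart cells as monolayer (2D) or 3D aggregates (25 × 10³ cells/well on 1% agarose). Uninfected cultures exposed 48 h to rising concentrations. Morphology checked by light microscopy; viability read by PrestoBlue; CC₅₀ determined.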

Data set [14] can be described thus: Selectivity index, ratio of LC50 for cytotoxicity against Swiss Webster mouse 2D cardiomyocytes to IC50 for antitrypanosomal activity against intracellular amastigote form of Trypanosoma cruzi Y infected in Swiss Webster mouse cardiomyocytes. It is filed as toxicity, cell-based. The following applies: read-out: Ratio LC50/IC50. Summed up: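 Ratio of cardiac-cell CC₅₀ to Y-strain amastigote IC₅₀. Cardiac cultures were infected after 24 h plating for 24 h with bloodstream trypomastigotes (10:1 parasite/host). After washing, cells were treated 48 h at 37 °C with a serial dilution. Cells were then Giemsa-stained, with infection and parasites per cell scored in 200 cells. Two independent experiments were run in duplicate.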

Data set [15] can be described thus: Cytotoxicity against Swiss Webster mouse 3D cardiomyocytes assessed as reduction in cell viability measured after 48 hrs by PrestoBlue assay. Type of data set: tissue-based, Cardiac Muscle Cell. Summed up: as §3
The test system of data set [16] is Trypanosoma cruzi. As to the kind of experiment: Antitrypanosomal activity against nifurtimox-sensitive Trypanosoma cruzi Tulahuen CL2 infected in Swiss mouse peritoneal macrophages assessed as inhibition of parasite growth measured after 7 days by spectrophotometric analysis. It is filed as functional, organism-based. As to conditions: Tulahuen CL2, Peritoneal macrophage, 168 h.

For data set [17], the system named is Trypanosoma cruzi. As to the kind of experiment: Antitrypanosomal activity against nifurtimox-sensitive Trypanosoma cruzi Tulahuen CL2 infected in Swiss mouse peritoneal macrophages assessed as inhibition of parasite growth measured after 7 days in presence of ABC transporter inhibitor, verapamil by spectrophotometric analysis. Type of data set: functional, organism-based. The following applies: Tulahuen CL2, Peritoneal macrophage, 168 h. Summed up:
(§4)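 Macrophage-hosted 7-day assay read with CPRG at 540 nm, with compound given together with an ABC transporter inhibitor: cyclosporine A 2 μM, probenecid 700 μM or verapamil 8 μM. IC50 from % reduction versus infected controls.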

Data set [18] deals with Trypanosoma cruzi. As to the kind of experiment: Antitrypanosomal activity against nifurtimox-sensitive Trypanosoma cruzi Tulahuen CL2 infected in Swiss mouse peritoneal macrophages assessed as inhibition of parasite growth measured after 7 days in presence of ABC transporter inhibitor, cyclosporine A by spectrophotometric analysis. As to conditions: Tulahuen CL2, Peritoneal macrophage, 168 h. It is filed as functional, organism-based. A digest of the protocol:
as §4

One may read the IC50 as the midpoint of a concentration-inhibition curve. The inhibition in vivo is how much of the control response was suppressed.

On to `Nc1ncnc2c1c(-c1ccc(Cl)cc1)nn2[C@@H]1O[C@H](CO)[C@@H](O)[C@H]1O`, for which the concentration for half-maximal inhibition (IC50) in the data set on Trypanosoma cruzi [1] was 0.32 µM; in the data set with Trypanosoma cruzi [12], 0.26 µM; in the data set with Trypanosoma cruzi [16], > 64 µM; with Trypanosoma cruzi [17], > 64 µM; in the data set on Trypanosoma cruzi [18], > 64 µM. Further, the values for the selectivity ratio in data set [2] and in data set [14] were > 197 and > 1900, respectively. Moreover, the remaining at 0.5 h, 5 µM came out at 103% with CYP450 [3] and 115% in the data set with UGT [7]. The remaining at 1 h, 5 µM with CYP450 [4] worked out at 108%; on CYP450 [5] it was 101%; in the data set with UGT [8], 115%; at UGT [10] it was 104%. The remaining at 0.25 h, 5 µM was 103% with UGT [6] and 100% at UGT [9]. Moreover, in the data set with Trypanosoma cruzi [11], the inhibition in vivo at 25 mg/kg was determined as 99%. Further, the CC50 at 48 h in data set [13] worked out at 500 µM; in data set [15], 200 µM.
